# PDI turbidity: inhibitors of human PDI, primary screen, biochemical, turbidity, single point, plate reader. inhibition, % at 10 µM. PDI insulin aggregation turbidity, A650, 90 min. Protein disulfide-isomerase (Homo sapiens), P07237. 0.052% of 350,000 active;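 active = mean inhibition across replicates of 30% or more, whatever share of single replicates reach that level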
# PvdQ inh: P. aeruginosa PvdQ acylase inhibitors, primary screen, biochemical, fluorescence, plate reader and imaging, single point. PvdQ acylase [Pseudomonas aeruginosa LESB58]. purified PvdQ acylase. inhibition, % at 10 µM. 0.063% of 340,000 active; in the data active = inhibition above about 30%, passing the limit was not always enough;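 note: 0% = vehicle neutral wells and 100% = reference inhibitor wells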
# ERp5 inh: inhibitors of ERp5-driven insulin aggregation, primary screen, biochemical, turbidity, absorbance 650 nm, single point | 90 min | inhibition, % at 9.99 µM | 0.05% of 350,000 active;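 active = mean replicate inhibition above about 25%, with every replicate also reaching it, limit read from the data, passing the limit was not always enough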
# Target sequence (Q15084 whole entry, looked up): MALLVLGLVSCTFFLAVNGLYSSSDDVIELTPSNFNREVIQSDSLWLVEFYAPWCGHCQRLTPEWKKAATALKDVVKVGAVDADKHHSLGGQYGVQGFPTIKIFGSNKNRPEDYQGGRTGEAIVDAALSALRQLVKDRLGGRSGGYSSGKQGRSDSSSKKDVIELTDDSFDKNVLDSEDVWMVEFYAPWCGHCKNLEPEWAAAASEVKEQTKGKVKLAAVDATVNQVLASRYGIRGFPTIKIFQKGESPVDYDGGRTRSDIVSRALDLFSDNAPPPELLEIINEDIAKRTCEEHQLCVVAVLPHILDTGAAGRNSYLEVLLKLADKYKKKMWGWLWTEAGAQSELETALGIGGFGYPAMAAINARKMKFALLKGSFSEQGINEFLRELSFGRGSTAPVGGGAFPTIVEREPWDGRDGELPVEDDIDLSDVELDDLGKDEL
# FN deposit inh: inhibitors of fibronectin matrix deposition, primary screen, AH1F cells, Alexa488-fibronectin fluorescence, plate reader; AH1F fibroblasts, overnight; inhibition, % at 12.6 µM; 0.086% of 350,000 active;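 active = mean inhibition across replicates of 30% or more, regardless of how many single replicates reach that level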;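 note: positive control wells lacked labelled fibronectin entirely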
#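 Material: AH1F fibroblast monolayer depositing Alexa488-labelled fibronectin into matrix / Amount: 10000 AH1F cells per well / Signal: fluorescence 485/525 nm / Medium: DMEM, 2% serum / Compound: single dose, pinned / Incubation: 1 h cell adhesion before compound, then overnight fibronectin incubation / Reagent: Alexa488-FN, 24 nM final / Read-out: inhibition of fibronectin deposition signal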
# Env fusion inh: inhibitors of HIV-1 Env-driven cell-cell fusion, primary screen, HeLa-JRFL effector, CEM21 target cells, luciferase; AID 651610, 2012; inhibition, % at 12.3 µM; 1.1% of 360,000 active;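 active = mean replicate inhibition score of at least 50 and every replicate individually at or above 50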;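 note: 0% = plate neutral controls and 100% = maraviroc near 300 nM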
# rRNA inh HTS: reduced GFP signal of wild-type E. coli, primary screen, bacterial rRNA inhibitor project, GFP/RFP fluorescence, OD600, single point; E. coli WT GFP vs humanized-ribosome RFP mutants, 24 h; active compounds read low; DMSO median 0, no signal -100; GFP signal change (wild-type ribosome), % (concentration not given with the values); 1.6% of 350,000 active; AID 720706, 2013;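 active = significant combined selectivity score with lowered wild-type GFP, culture density cut under 30%, mutant RFP and density less affected; inactive = any of these conditions unmet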
# Active calls of the source: *; ? = inconclusive; . = no result shown; [ ] = another dose, or the depositor's remark. A selection: hits, their analogues and other compounds. The true share with any hit is near 2.2%.
SMILES,PDI turbidity,PvdQ inh,ERp5 inh,FN deposit inh,Env fusion inh,rRNA inh HTS
C[C@@H]1CN([C@H](C)CO)C(=O)c2cccc(NC(=O)C3CCCCC3)c2O[C@H]1CN(C)Cc1ccccc1,.,.,-4,.,74*[16.7 µM],2
c1cncc(-c2nnc3sc(C4CCCCC4)nn23)c1,2,-15,.,.,.,.
C[C@@H]1CCCCO[C@H](CN(C)C(=O)c2ccccc2)[C@@H](C)CN([C@H](C)CO)C(=O)c2cc(NC(=O)Nc3ccc4c(c3)OCO4)ccc2O1,.,.,1,.,-14[16.7 µM],1
COc1ccc(CNc2oc(COc3ccc(Cl)cc3)nc2C#N)cc1,15,-14,.,.,?,.
O=C(Cc1ccc([N+](=O)[O-])cc1)Nc1cc(C(F)(F)F)cc(C(F)(F)F)c1,8,1,0,1,9,-29*
COc1cccc(C2CC(c3ccc(Br)cc3)=NN2C(=O)c2ccncc2)c1OC (stereo unspecified),4,0,3,.,16,-35*
Cc1ccc(S(=O)(=O)N(C)C[C@@H]2Oc3c(NC(=O)Nc4ccccc4)cccc3C(=O)N([C@H](C)CO)C[C@@H]2C)cc1,.,.,-15,.,11[16.7 µM],-6
COCCNC(=O)[C@@H]1CCCN1S(=O)(=O)c1cccc2cccnc12,-2,-8,5,3,9,11
COC(=O)C1=C(C)N(Cc2ccc(F)cc2)C(=S)NC1c1ccc(Cl)cc1 (stereo unspecified),.,.,0,2,59*,-4
COc1cc(Cl)ccc1OCc1cc(C(=O)N2CCCCCCC2)no1,-6,3,1,4,-11,8
O=C(/C=C/c1ccc(Br)cc1)c1ccc(NC2=NCCCS2)cc1,28,-10,3,5,-36,-13
N#C[C@@H]1[C@H](c2ccc(C3=CCCCC3)cc2)[C@H](CO)N1C(=O)NC1CCCC1,.,.,.,3,.,-1
OCC1(Cc2ccc(Cl)cc2)CCN(Cc2ccc3nsnc3c2)CC1,2,0,-9,-1,-3,-23*
Cc1ccc(NCc2nnc(SCC(=O)c3ccc4c(c3)OCCO4)o2)c(C)c1,-5,-1,7,.,.,-36*
COC(=O)CN1C(C)=Nc2ccc(C)cc2C1c1ccccc1 (stereo unspecified),3,8,3,11,17,3
CCOC(=O)CSc1nc2c(sc(=S)n2-c2ccc(OCC)cc2)c(=O)[nH]1,0,-6,4,-15,10,.
COc1ccc(S(=O)(=O)Cc2ccc(C(=O)N3CCN(c4cc(Cl)ccc4C)CC3)o2)cc1,8,-11,-6,5,-3,-17*
Cc1ccc(-c2cnc3c(c2)C(=O)N([C@H](C)CO)C[C@@H](C)[C@H](CN(C)C(=O)c2cccc(F)c2)O3)cc1,.,.,5,-4,-13[16.7 µM],2
C[C@H]1CN([C@@H](C)CO)S(=O)(=O)c2ccc(-c3cccnc3)cc2O[C@@H]1CN(C)C(=O)C1CC1,.,.,.,.,9[16.7 µM],6
Cn1c(=O)oc2cc(S(=O)(=O)CCC(=O)N3CCN(c4ccccc4F)CC3)ccc21,-4,4,-5,2,1,21
C[C@@H]1CN([C@H](C)CO)C(=O)Cc2cc(NC(=O)Cc3cn(C)c4ccccc34)ccc2O[C@@H]1CN(C)S(=O)(=O)c1ccc(Cl)cc1,.,.,.,.,-23[16.7 µM],1
C=CC[C@H](CC(=O)N(CCO)Cc1ccccc1)C(=O)NC[C@H](OC(=O)[C@@H](CC=C)Cc1ccc(F)cc1)c1ccccc1,4,3,2,-8,68*,7
Cc1cc(S(=O)(=O)NCC2CC2)c(Cl)cc1Cl,1,107*,3,-5,14,-12
CC[C@@]12C(=O)N(c3cccc(F)c3)C(=O)N1[C@H](c1ccc(Cl)cc1)[C@@H]1C(=O)N(C3CCCCC3)C(=O)[C@@H]12,-2,-8,1,-5,95*,14
CO[C@@H]1CN(C)C(=O)c2cc(NS(=O)(=O)CC(F)(F)F)ccc2OC[C@@H](C)N(Cc2nccs2)C[C@H]1C,.,.,.,13,3[16.7 µM],0
SMILES,PDI turbidity,PvdQ inh,ERp5 inh,FN deposit inh,Env fusion inh,rRNA inh HTS
C[C@H]1CN([C@@H](C)CO)C(=O)c2cc(C3=CCCCC3)cnc2O[C@@H]1CN(C)Cc1ccncc1,.,.,-1,.,12[16.7 µM],1
O=C(C[C@@H]1C[C@H]2c3cc(NC(=O)Nc4ccccc4)ccc3O[C@H]2[C@H](CO)O1)NCc1ccccn1,.,.,7,18,-20[16.7 µM],1
C=CCNC(=S)N(C)[C@H]1C[C@H]2c3cc(-c4ccccc4C)ccc3CCN2C[C@H]1[C@H](C)O,.,.,4,-11,5,-30*
Cc1nc2ccccc2c2c1CC(C(C)(Cl)Br)O2 (stereo unspecified),5,5,3,-8,74*,-30*
O=C(c1ccccc1)c1ccc(OCCOCCN2CCN(Cc3ccccc3)CC2)cc1,1,-14,-4,.,21,-36*
C[C@H]1CCCCO[C@H](CN(C)Cc2ccc(C(F)(F)F)cc2)[C@@H](C)CN([C@@H](C)CO)C(=O)c2cc(NS(=O)(=O)c3ccc(F)cc3)ccc2O1,.,.,-3,-1,68*[16.7 µM],0
Cc1cc(C)c2c(c1)N[C@H](c1cccs1)[C@@H]1CCO[C@H]21,12,-14,20,-18,-2,9
CCOc1ccc(CCn2c(-c3ccco3)nc3ccccc3c2=O)cc1OCC,-2,7,.,3,62*,.
CCCNC(=O)N1C[C@H]2[C@@H](c3ccccc31)[C@@H](CO)N2Cc1cc(F)ccc1F,.,.,3,.,.,-7
Cn1cc([N+](=O)[O-])c(C(=O)Nc2cc(Oc3ccccc3)cc([N+](=O)[O-])c2)n1,1,-16,1,40*,-119,4
CN1C(=O)c2cc(NC(=O)NC3CCCC3)ccc2OC[C@@H]2O[C@@H](CC(=O)NCC3CC3)CC[C@H]21,.,.,4,8,6[16.7 µM],4
Cc1cccc(NC(=S)N/N=C2\CC(C)(C)Oc3ccc(O)cc32)c1,-6,-8,2,39*,42,4
C[C@@H]1CCCCO[C@@H](CN(C)Cc2ccc(Cl)c(Cl)c2)[C@H](C)CN([C@H](C)CO)C(=O)c2cc(NC(=O)Nc3ccc4c(c3)OCO4)ccc2O1,.,.,-1,.,29[16.7 µM],-7
Cc1cc(C)cc(-n2ncc3c2CCCC3NC(=O)c2cc(C)n(C)n2)c1 (stereo unspecified),1,-12,-7,-4,6,-3
Cc1c(CC(Cl)(Cl)Cl)c2c(n1O)CC(C)(C)CC2=O,4,-9,2,3,-3,-32*
Cc1ccc(-c2nc3cc(C)c(Br)c(C)n3c2Cc2ccccc2)cc1,.,.,-1,-1,.,.
O=C(O)C1CCCCC1C(=O)Nc1ccc(OCc2ccccc2)cc1 (stereo unspecified),-1,-4,0,3,-27,-24*
Cc1cc(C(=O)CN2C(=O)c3ccccc3S2(=O)=O)c(C)n1C(C)C,17,2,1,0,91*,-8

# Compound activity deposited in PubChem BioAssay by Broad Institute.
